Molecules are shown by their SMILES. The source made the active and inactive calls. The calls are words filed in the database; no cut-off is given here.

The text below walks through data of ChEMBL document CHEMBL2057140, “Design, synthesis, biological evaluation and molecular modeling of novel 1,3,4-oxadiazole derivatives based on Vanillic acid as potential immunosuppressive agents” (Bioorg Med Chem, 2012).

The subject of data set [1] is T-cell. Kind of data set: Selectivity index ratio of CC50 for BALB/c mouse lymph node cells to IC50 for BALB/c mouse ConA-induced T cell proliferation. Type of data set: functional. A digest of the protocol: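 Ratio of the lymph node cell CC₅₀ from the 24 h MTT cytotoxicity assay to the IC₅₀ against ConA-stimulated proliferation from the 72 h MTT assay.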
Data set [2] is described as follows: Cytotoxicity against BALB/c mouse lymph node cells after 24 hrs by MTT assay. Type of data set: cell-based. A digest of the protocol: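 Fresh BALB/C mouse lymph node cells, 5 × 10⁵ per well, given compounds at […] for 24 h at 37 °C, 5% CO₂; untreated cells served as control. MTT (4 mg/mL in PBS) added for the final 4 h, formazan dissolved in DMSO, absorbance read at 570 nm; CC₅₀ reported with SD.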

The nature of data set [3]: Immunosuppressive activity in BALB/c mouse T cells assessed as inhibition of ConA-induced T cell proliferation incubated 24 hrs post ConA-induction for 72 hrs by MTT assay. Type of data set: functional, cell-based. A digest of the protocol: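 BALB/C lymph node cells, 5 × 10⁵ per well, stimulated with ConA at […] for 24 h, then left untreated or given compounds for 72 h. MTT (4 mg/mL in PBS) added for the last 4 h; proliferation read by MTT and IC₅₀ reported with SD.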

The target in data set [4] is Phosphatidylinositol 4,5-bisphosphate 3-kinase catalytic subunit gamma isoform (Homo sapiens, UniProt P48736). Kind of data set: Inhibition of PI3Kgamma after 4 hrs.
The test system of data set [5] is T-cell. Nature of the data set: Induction of apoptosis in BALB/c mouse ConA-activated T cells incubated 24 hrs-post ConA-activation for 24 hrs by AnnexinV-FITC based flow cytometry. Type of data set: functional. A digest of the protocol: (§1)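 Lymph node cells, 3 × 10⁶ per well, stimulated with ConA at […] for 24 h, then exposed to compound at 0.25, 2.5 or 25 µM for 24 h. Cells harvested, stained with Annexin V-FITC and propidium iodide, and apoptotic fraction measured by flow cytometry.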

Data set [6] has as its system T-cell. Kind of data set: Induction of apoptosis in BALB/c mouse ConA-activated T cells assessed as early apoptotic cells at 2.5 uM incubated 24 hrs-post ConA-activation for 24 hrs by AnnexinV-FITC based flow cytometry relative to vehicle treated control. In kind it is functional. A digest of the protocol: as §1
The species entered for data set [7] is Mus musculus. Kind of data set: Inhibition of PI3K-mediated AKT inhibition in BALB/c mouse lymph node cells assessed as reduction in ConA-induced IL6 production at 5 uM incubated for 2 hrs prior to ConA-indution measured after 22 hrs by ELISA. A digest of the protocol: (§2)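 Mouse lymph node cells kept in DMEM with 10% FBS, penicillin and streptomycin at 37 °C, 5% CO₂. Pre-treated with compound at […] or vehicle for 2 h, then with ConA at […] for 22 h. Media centrifuged, and IL-1, IL-6 and IL-10 quantified by mouse ELISA kits.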

The test system of data set [8] is T-cell. Kind of data set: Induction of apoptosis in BALB/c mouse ConA-activated T cells assessed as early apoptotic cells at 25 uM incubated 24 hrs-post ConA-activation for 24 hrs by AnnexinV-FITC based flow cytometry relative to vehicle treated control. Type of data set: functional. A digest of the protocol:
as §1

The species named for data set [9] is Mus musculus. Nature of the data set: Inhibition of PI3K-mediated AKT inhibition in BALB/c mouse lymph node cells assessed as reduction in ConA-induced IL1 production at 5 uM incubated for 2 hrs prior to ConA-indution measured after 22 hrs by ELISA. A digest of the protocol:
as §2

Data set [10] concerns T-cell. Kind of data set: Induction of apoptosis in BALB/c mouse ConA-activated T cells assessed as early apoptotic cells at 0.25 uM incubated 24 hrs-post ConA-activation for 24 hrs by AnnexinV-FITC based flow cytometry relative to vehicle treated control. Type of data set: functional. A digest of the protocol: as §1
Data set [11] is filed under the species Mus musculus. Nature of the data set: Inhibition of PI3K-mediated AKT inhibition in BALB/c mouse lymph node cells assessed as reduction in ConA-induced IL10 production at 5 uM incubated for 2 hrs prior to ConA-indution measured after 22 hrs by ELISA. A digest of the protocol:
as §2

Sequence of Phosphatidylinositol 4,5-bisphosphate 3-kinase catalytic subunit gamma isoform (P48736 whole entry, canonical isoform): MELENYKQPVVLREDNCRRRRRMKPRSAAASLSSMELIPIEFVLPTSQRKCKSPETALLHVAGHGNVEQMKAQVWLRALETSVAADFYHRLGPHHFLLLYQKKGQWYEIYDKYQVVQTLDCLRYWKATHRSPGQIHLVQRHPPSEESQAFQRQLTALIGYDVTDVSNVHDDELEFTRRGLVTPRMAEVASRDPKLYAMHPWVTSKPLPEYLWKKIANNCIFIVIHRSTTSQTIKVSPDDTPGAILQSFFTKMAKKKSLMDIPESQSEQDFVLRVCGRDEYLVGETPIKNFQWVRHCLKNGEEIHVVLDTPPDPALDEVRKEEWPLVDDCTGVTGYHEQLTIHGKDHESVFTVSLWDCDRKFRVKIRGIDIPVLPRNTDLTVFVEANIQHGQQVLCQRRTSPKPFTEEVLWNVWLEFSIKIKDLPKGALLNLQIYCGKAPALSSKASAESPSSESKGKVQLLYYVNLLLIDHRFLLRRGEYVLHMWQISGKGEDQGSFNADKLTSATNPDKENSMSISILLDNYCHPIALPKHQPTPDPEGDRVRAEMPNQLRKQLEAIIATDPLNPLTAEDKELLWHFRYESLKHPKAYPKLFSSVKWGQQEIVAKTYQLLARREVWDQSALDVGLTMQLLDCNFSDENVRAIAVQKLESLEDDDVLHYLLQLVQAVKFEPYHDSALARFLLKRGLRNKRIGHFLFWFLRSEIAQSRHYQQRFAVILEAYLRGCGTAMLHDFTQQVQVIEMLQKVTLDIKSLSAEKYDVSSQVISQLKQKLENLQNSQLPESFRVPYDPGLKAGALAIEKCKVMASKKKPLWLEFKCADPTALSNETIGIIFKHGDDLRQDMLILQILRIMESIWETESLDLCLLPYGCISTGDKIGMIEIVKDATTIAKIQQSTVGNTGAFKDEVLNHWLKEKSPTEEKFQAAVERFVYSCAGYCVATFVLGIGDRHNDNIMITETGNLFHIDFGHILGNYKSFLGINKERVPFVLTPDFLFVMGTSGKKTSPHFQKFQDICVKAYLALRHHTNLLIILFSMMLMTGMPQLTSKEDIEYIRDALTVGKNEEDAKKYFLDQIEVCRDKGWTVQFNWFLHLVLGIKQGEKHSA

As to `COc1cc(-c2nnc(SCc3cccc([N+](=O)[O-])c3)o2)ccc1OCc1cccc([N+](=O)[O-])c1`, the “Ratio CC50/IC50” value in [1] was 13.75. The same molecule returned a CC50 at 24 h in [2] of 168 µM. Also, the IC50 in data set [3] is 12.2 µM.
In the case of `COc1cc(-c2nnc(SCc3ccc(Br)cc3)o2)ccc1OCc1ccc(Br)cc1`, in [1], the “Ratio CC50/IC50” value stood at 12.99. The molecule further returned a CC50 at 24 h in data set [2] of 225 µM. For the same molecule, the IC50 in data set [3] worked out at 17.3 µM.
For `COc1cc(-c2nnc(SCc3ccc(Cl)cc3)o2)ccc1OCc1ccc(Cl)cc1` the same measures were 5, 136 µM and 17.2 µM.
Regarding `COc1cc(-c2nnc(SCc3ccc(F)cc3)o2)ccc1OCc1ccc(F)cc1`, the “Ratio CC50/IC50” value in [1] stood at 11.89. Further, the CC50 at 24 h in data set [2] stood at 153 µM. Further, the IC50 in data set [3] was found to be 12.9 µM.
For `COc1cc(-c2nnc(SCc3ccc(F)cc3F)o2)ccc1O` the same measures were 53.67, 520 µM and 9.69 µM.
With `COc1cc(-c2nnc(SCc3ccccc3Br)o2)ccc1OCc1ccccc1Br`, the “Ratio CC50/IC50” value in data set [1] worked out at 17.33. Further, the CC50 at 24 h in [2] stood at 151 µM. Moreover, in [3], the IC50 was 8.71 µM.
Regarding `COc1cc(-c2nnc(SCc3c(F)cccc3F)o2)ccc1OCc1c(F)cccc1F`, the “Ratio CC50/IC50” value in data set [1] was determined as 34.21. The molecule further gave a CC50 at 24 h in [2] of 179 µM. Besides, the values for the IC50 in data set [4] and in [3] were 5.74 µM and 5.22 µM, respectively.
Take `COc1cc(-c2nnc(SCc3ccccc3F)o2)ccc1O`: the “Ratio CC50/IC50” value in data set [1] was 81.82. In addition, the CC50 at 24 h in data set [2] came out at 474 µM. Further, in [3], the IC50 is 5.79 µM.
For `COc1cc(-c2nnc(SCc3ccccc3Br)o2)ccc1O` the same measures were 20.42, 363 µM and 17.8 µM.
With `COc1cc(-c2nnc(SCc3ccc(F)cc3F)o2)ccc1OCc1ccc(F)cc1F`, the “Ratio CC50/IC50” value in data set [1] is listed as 14.1. It took 182 µM to reach half-maximal cytotoxicity in data set [2] (CC50 at 24 h). Further, the IC50 in [3] was determined as 12.9 µM.
On to `C/C=C/C[C@@H](C)[C@@H](O)[C@H]1C(=O)N[C@@H](CC)C(=O)N(C)CC(=O)N(C)[C@@H](CC(C)C)C(=O)N[C@@H](C(C)C)C(=O)N(C)[C@@H](CC(C)C)C(=O)N[C@@H](C)C(=O)N[C@H](C)C(=O)N(C)[C@@H](CC(C)C)C(=O)N(C)[C@@H](CC(C)C)C(=O)N(C)[C@@H](C(C)C)C(=O)N1C` [CYCLOSPORINE], for which, in data set [1], the “Ratio CC50/IC50” value was 82.19.
For the molecule `COc1cc(-c2nnc(SCc3ccc(Br)cc3)o2)ccc1O`, the “Ratio CC50/IC50” value in data set [1] is recorded as 51.58. In addition, it took 455 µM to reach half-maximal cytotoxicity in data set [2] (CC50 at 24 h). The IC50 in data set [3] was 8.83 µM.
Regarding `COc1cc(-c2nnc(SCc3ccccc3C)o2)ccc1O`, in [1], the “Ratio CC50/IC50” value worked out at 70.36. Besides, in data set [2], the cytotoxic concentration (CC50) at 24 h is 592 µM. The results for the IC50 in data set [4] and in [3] were 6.48 µM and 8.42 µM, respectively.
For `COc1cc(-c2nnc(SCc3ccc(C)cc3)o2)ccc1O` the same measures were 88.5, 549 µM, 7.41 µM and 6.21 µM.
Consider `COc1cc(-c2nnc(SCc3ccccc3)o2)ccc1O`, for which the “Ratio CC50/IC50” value in data set [1] came to 168.83. Moreover, the Activity result was “Dose-dependent effect” in data set [5], 4.34% in data set [6], 4.98% in [8] and 2.43% in [10]. In addition, the inhibition result in data set [7], in [9] and in [11] was “Active” throughout. This molecule displayed a CC50 at 24 h in data set [2] of 211 µM. Also, the IC50 in data set [4] was 1.34 µM; in data set [3], 1.25 µM.
For the molecule `COc1cc(-c2nnc(SCc3ccc([N+](=O)[O-])cc3)o2)ccc1O`, the “Ratio CC50/IC50” value in data set [1] was 48.6. Besides, the 50% cytotoxic concentration (CC50) at 24 h in data set [2] is 688 µM. For the same molecule, the IC50 in [3] came to 14.2 µM.
Turning to `COc1cc(-c2nnc(SCc3ccccc3[N+](=O)[O-])o2)ccc1O`, the “Ratio CC50/IC50” value in data set [1] is given as 34.45. The molecule further registered a CC50 at 24 h in data set [2] of 331 µM. In [3], the IC50 came out at 9.6 µM.
On to `COc1cc(-c2nnc(SCc3cccc(Br)c3)o2)ccc1OCc1cccc(Br)c1`, for which the “Ratio CC50/IC50” value in data set [1] is given as 17.66. This molecule also returned a 50% cytotoxic concentration (CC50) at 24 h in data set [2] of 161 µM. Moreover, in [3], the IC50 was 9.12 µM.
For `COc1cccc(COc2ccc(-c3nnc(SCc4cccc(OC)c4)o3)cc2OC)c1` the same measures were 24.04, 242 µM and 10.1 µM.
With `COc1cc(-c2nnc(SCc3cccc(Cl)c3)o2)ccc1OCc1cccc(Cl)c1`, in [1], the “Ratio CC50/IC50” value is reported as 11.23. The molecule further showed a CC50 at 24 h in data set [2] of 178 µM. Further, the IC50 in [3] stood at 15.8 µM.
For `COc1cc(-c2nnc(SCc3cccc(Cl)c3)o2)ccc1O` the same measures were 56.74, 470 µM and 8.29 µM.
For `COc1cc(-c2nnc(SCc3ccccc3Cl)o2)ccc1OCc1ccccc1Cl` the same measures were 8.67, 144 µM and 10.6 µM.
For `COc1cc(-c2nnc(SCc3ccccc3)o2)ccc1OCc1ccccc1` the same measures were 14.79, 197 µM and 13.3 µM.
In the case of `COc1cc(-c2nnc(SCc3ccc(C)cc3)o2)ccc1OCc1ccc(C)cc1`, the “Ratio CC50/IC50” value in data set [1] was determined as 30.38. In data set [2], this molecule showed a CC50 at 24 h of 275 µM. For the same molecule, in data set [3], the IC50 was 9.06 µM.
For `COc1cc(-c2nnc(SCc3ccccc3Cl)o2)ccc1O` the same measures were 66.94, 564 µM and 8.43 µM.
For `COc1cc(-c2nnc(SCc3ccc(Cl)cc3)o2)ccc1O` the same measures were 43.35, 480 µM and 11.1 µM.
For `COc1cc(-c2nnc(SCc3ccc([N+](=O)[O-])cc3)o2)ccc1OCc1ccc([N+](=O)[O-])cc1` the same measures were 20.48, 156 µM and 7.6 µM.
Take `COc1cc(-c2nnc(SCc3c(F)cccc3F)o2)ccc1O`: the “Ratio CC50/IC50” value in data set [1] came to 57.1. This molecule also yielded a CC50 at 24 h in [2] of 575 µM. Further, the IC50 in [3] worked out at 10.1 µM.
For `COc1cc(-c2nnc(SCc3ccccc3C)o2)ccc1OCc1ccccc1C` the same measures were 15.19, 195 µM and 18.9 µM.
For `COc1cc(-c2nnc(SCc3ccc(F)cc3)o2)ccc1O` the same measures were 83.62, 685 µM and 8.19 µM.
For `COc1cccc(CSc2nnc(-c3ccc(O)c(OC)c3)o2)c1`, in [1], the “Ratio CC50/IC50” value is reported as 52.55. Besides, the CC50 at 24 h in data set [2] amounted to 389 µM. For the same molecule, the IC50 in [4] came to 2.87 µM; in data set [3], 7.41 µM.
For `COc1cc(-c2nnc(SCc3ccccc3F)o2)ccc1OCc1ccccc1F`, the “Ratio CC50/IC50” value in data set [1] was 35.89. The inhibition result in data set [7], in data set [9] and in [11] was “Active” throughout. Moreover, half-maximal cytotoxicity in [2] (CC50 at 24 h) was put at 171 µM. Moreover, the IC50 in data set [4] is 5.12 µM; in data set [3], 4.76 µM.
Regarding `COc1cc(-c2nnc(SCc3cccc([N+](=O)[O-])c3)o2)ccc1O`, the “Ratio CC50/IC50” value in data set [1] came to 24.59. This molecule came in with a CC50 at 24 h in [2] of 392 µM. In addition, the IC50 in data set [3] came out at 16 µM.
For `COc1cc(-c2nnc(SCc3cccc(Br)c3)o2)ccc1O` the same measures were 7.95, 382 µM and 48.1 µM.
For `COc1cc(-c2nnc(SCc3cc(F)cc(F)c3)o2)ccc1OCc1cc(F)cc(F)c1` the same measures were 18.49, 266 µM and 14.4 µM.
